Test results published in ChEMBL document CHEMBL1137035, “New DNA binding ligands as a model of chromomycin A3” (Bioorg Med Chem Lett, 2004).

What was measured:
Type in all cases: nucleic-acid assay
Nucleic Acid [1] = assay: Inhibitory concentration required to displace DNA-bound ethidium bromide molecules bound to CA12 (5''-CGCGAATTCGCG)2; NI denotes no inhibition
Summary of the method: (§1)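 Ethidium bromide displacement at 25 °C: duplex DNA (1 μM) and ethidium bromide (1 μM) in 20 mM Tris–HCl, pH 8.0, containing 1 mM MgCl2. Ligand titrated from 0 to 10 μM. Fluorescence read at λex 546 nm, λem 590 nm. IC50 is the concentration displacing 50% of DNA-bound ethidium, expressed as the dimer complex except for Hoechst 33258.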

Nucleic Acid [2] = assay: Inhibitory concentration required to displace DNA-bound ethidium bromide molecules bound to CT12 (5''-CGTAGCGCTACG)2; NI denotes no inhibition; summary of the method: as §1
Nucleic Acid [3] = assay: Inhibitory concentration required to displace DNA-bound ethidium bromide molecules bound to CT12 (5''-CGTAGCGCTACG)2; summary of the method: as §1
Nucleic Acid [4] = assay: Inhibitory concentration required to displace DNA-bound ethidium bromide molecules bound to CA12 (5''-CGCGAATTCGCG)2; summary of the method: as §1
Nucleic Acid [5] = assay: Inhibitory concentration required to displace one of two DNA-bound ethidium bromide molecules bound to CT12 (5''-CGTAGCGCTACG)2
Summary of the method: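 Ethidium bromide displacement at 25 °C. CT12 duplex (1 μM) and ethidium bromide (1 μM) in 20 mM Tris–HCl, pH 8.0, with 1 mM MgCl2. Ligand titrated from 0 to 10 μM. Fluorescence read at λex 546 nm, λem 590 nm. IC50 is the concentration that displaces 50% of DNA-bound ethidium, expressed as dimer complex.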

Compound	IC50 (Nucleic Acid [1])	IC50 (Nucleic Acid [2])	IC50 (Nucleic Acid [3]) [µM]	IC50 (Nucleic Acid [4]) [µM]	IC50 (Nucleic Acid [5]) [µM]
C[C@H]1CC(=O)c2c(cc3cc(O)cc(O)c3c2O)C1	Not Active	Not Active	–	–	–
CCCCCC[C@@H]1C(=O)c2c(cc3cc(O)cc(O)c3c2O)C[C@H]1C	–	–	3	3	–
CCCCC/C=C1/C(=O)c2c(cc3cc(O)cc(O)c3c2O)C[C@H]1C	–	–	2.5	2.5	–
CCCCCC[C@H]1C(=O)c2c(cc3cc(O)cc(O)c3c2O)C[C@H]1C	–	–	3	2.5	–
CCCCCC(O)C1C(=O)c2c(cc3cc(O)cc(O)c3c2O)C[C@H]1C (stereo partly specified)	–	–	6.5	4.5	–
CCCCCCC1C(=O)c2c(cc3cc(O)cc(O)c3c2O)C[C@H]1C (stereo partly specified)	–	–	3.5	3	–
CO[C@@H]1[C@H](O)C[C@@H](O[C@@H]2C[C@H](Oc3cc4cc5c(c(O)c4c(O)c3C)C(=O)[C@@H](O[C@H]3C[C@@H](O[C@H]4C[C@@H](O[C@H]6C[C@](C)(O)[C@@H](OC(C)=O)[C@H](C)O6)[C@H](O)[C@@H](C)O4)[C@H](O)[C@@H](C)O3)[C@H]([C@H](OC)C(=O)[C@@H](O)[C@@H](C)O)C5)O[C@H](C)[C@@H]2OC(C)=O)O[C@@H]1C [CHROMOMYCIN A3]	–	–	–	9	3
CN1CCN(c2ccc3[nH]c(-c4ccc5[nH]c(-c6ccc(O)cc6)nc5c4)nc3c2)CC1 [HOECHST 33258]	–	–	> 20	1	–
